The results in this text go back to ChEMBL document CHEMBL1127320, “Dual-action cephalosporins incorporating a 3'-tertiary-amine-linked quinolone” (J Med Chem, 1994).

Molecules are shown by their SMILES. ≈ marks a conversion by molar mass, not a printed value.

For one assay, the system named is Citrobacter freundii. Description: In vitro minimum inhibitory concentration was measured against Citrobacter freundii BS-16 (beta lactamase producer) strain. It is filed as functional. In short, it runs like this: (§1)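 MICs were determined by agar dilution with 2-fold dilutions giving final 128–0.0156 µg/mL, extended to 0.000977 µg/mL where needed. Streptococci were tested on brain heart infusion agar plus 20 units/mL catalase, Proteus on Mueller-Hinton with 3% agar, and others on Mueller-Hinton agar. Inocula were 100-fold-diluted overnight cultures, about 3 × 10^4 CFU/spot, read after overnight incubation at 36 °C.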

Assay [1] has as its system Escherichia coli. Nature of the assay: In vitro minimum inhibitory concentration was measured against Escherichia coli ATCC 25922 strain. It is filed as functional. In short, it runs like this:
(§2)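 Streptococci were tested on brain heart infusion agar plus 20 units/mL catalase, Proteus on Mueller-Hinton with 3% agar, and others on Mueller-Hinton agar. Inocula were 100-fold-diluted overnight cultures, about 3 × 10^4 CFU/spot, read after overnight incubation at 36 °C.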

Assay [2] relates to Escherichia coli. Description: In vitro minimum inhibitory concentration was measured against Escherichia coli TEM-1 (Beta lactamase producer) strain. It is filed as functional. Put shortly:
as §2

Another assay deals with Enterococcus faecalis. Nature of the assay: In vitro minimum inhibitory concentration was measured against Enterococcus faecalis ATCC 29212 strain. It is filed as functional. In short, it runs like this: as §2
In assay [3] the test system is Enterobacter cloacae. Nature of the assay: Bacterial challenge for systemic murine infection against Enterobacter cloacae 5699. In kind it is functional. In short, it runs like this:
(§3)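 Mouse protection test in CD1 Swiss albino mice (18-20 g). Mice were infected intraperitoneally with 0.5 mL of diluted bacterial suspension. A single subcutaneous dose at the dorsal neck base was given within 5 min, with doses from 250 to 0.05 mg/kg. Six mice per group were used. ED50 was obtained by the Reed-Muench method.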

Assay [4] relates to Enterobacter cloacae. Description: In vitro minimum inhibitory concentration was measured against Enterobacter cloacae 5699 strain. In kind it is functional.
Assay [5] relates to Klebsiella pneumoniae. Description: Bacterial challenge for systemic murine infection against Klebsiella pneumoniae A. In kind it is functional. In short, it runs like this: as §3
In assay [6] the test system is Klebsiella pneumoniae. Description: In vitro minimum inhibitory concentration was measured against Klebsiella pneumoniae A strain. In kind it is functional. Put shortly: as §2
A further assay deals with Micrococcus luteus. Nature of the assay: In vitro minimum inhibitory concentration was measured against Micrococcus luteus ATCC 9341 strain. It is filed as functional. Put shortly:
as §2

The target in assay [7] is T1, Penicillin-binding protein 1A (Escherichia coli K-12) (UniProt P02918).
T1 sequence (whole entry): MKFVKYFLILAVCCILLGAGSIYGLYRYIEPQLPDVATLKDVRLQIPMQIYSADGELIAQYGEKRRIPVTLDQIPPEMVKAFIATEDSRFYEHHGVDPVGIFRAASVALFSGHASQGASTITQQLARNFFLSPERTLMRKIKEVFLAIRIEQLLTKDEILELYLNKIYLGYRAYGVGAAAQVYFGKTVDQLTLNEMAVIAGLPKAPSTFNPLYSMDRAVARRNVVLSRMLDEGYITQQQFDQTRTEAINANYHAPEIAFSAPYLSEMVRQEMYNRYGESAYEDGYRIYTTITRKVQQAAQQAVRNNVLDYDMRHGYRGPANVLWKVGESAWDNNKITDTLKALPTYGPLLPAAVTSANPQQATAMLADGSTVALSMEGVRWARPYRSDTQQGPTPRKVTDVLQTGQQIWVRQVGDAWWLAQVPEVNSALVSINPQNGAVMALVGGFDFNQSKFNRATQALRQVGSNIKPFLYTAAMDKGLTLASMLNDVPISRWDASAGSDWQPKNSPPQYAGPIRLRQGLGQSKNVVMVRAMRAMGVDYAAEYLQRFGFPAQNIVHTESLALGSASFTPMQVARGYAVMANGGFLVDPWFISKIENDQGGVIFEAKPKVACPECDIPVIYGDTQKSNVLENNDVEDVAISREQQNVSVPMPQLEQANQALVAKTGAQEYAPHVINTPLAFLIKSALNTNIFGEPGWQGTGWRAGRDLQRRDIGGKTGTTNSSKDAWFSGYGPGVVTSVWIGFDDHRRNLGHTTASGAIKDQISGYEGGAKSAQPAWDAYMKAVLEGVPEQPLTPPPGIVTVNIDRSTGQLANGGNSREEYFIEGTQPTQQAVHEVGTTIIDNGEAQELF
Nature of the assay: Affinity for penicillin binding protein 1a of Escherichia coli UB1005 (DC0) was evaluated. The arrangement: unit not given here. In short, it runs like this:
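Solubilised membranes from sonicated E. coli UB1005 served as the binding-protein source. Binding was read as inhibition of [14C]penicillin G binding.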

The test system of assay [8] is Pseudomonas aeruginosa. Nature of the assay: In vitro minimum inhibitory concentration was measured against Pseudomonas aeruginosa 18S/H strain. It is filed as functional. Put shortly:
as §2

In assay [9] the test system is Pseudomonas aeruginosa. Description: In vitro minimum inhibitory concentration was measured against Pseudomonas aeruginosa 8780 strain. In kind it is functional. Put shortly: as §2
Assay [10] concerns Serratia marcescens. Description: In vitro minimum inhibitory concentration was measured against Serratia marcescens 1071(beta lactamase producer) strain. It is filed as functional. In short, it runs like this:
as §2

Assay [11] relates to Staphylococcus aureus. Description: Bacterial challenge for systemic murine infection against Staphylococcus aureus Smith. It is filed as functional.
Another assay deals with Streptococcus pneumoniae. Nature of the assay: Bacterial challenge for systemic murine infection against Streptococcus pneumoniae 6301. It is filed as functional.
In assay [12] the test system is Serratia marcescens. Nature of the assay: Bacterial challenge for systemic murine infection against Serratia marcescens SM. In kind it is functional. Put shortly:
as §3

Assay [13] has as its system Staphylococcus aureus. Nature of the assay: In vitro minimum inhibitory concentration was measured against Staphylococcus aureus 67-0 (Methicillin resistant) strain. In kind it is functional.
Assay [14] has as its system Staphylococcus aureus. Description: In vitro minimum inhibitory concentration was measured against Staphylococcus aureus 753 (Methicillin resistant) strain. In kind it is functional.
For assay [15], the system named is Staphylococcus aureus. Nature of the assay: In vitro minimum inhibitory concentration was measured against Staphylococcus aureus smith strain. In kind it is functional.
Assay [16] has as its system Escherichia coli. Nature of the assay: Minimum inhibitory concentration for DC2, a permeability mutant. Put shortly: as §1
Assay [17] has as its system Escherichia coli. Nature of the assay: Minimum inhibitory concentration against E. coli UB1005 (DC0).

Consider `CO/N=C(\C(=O)N[C@@H]1C(=O)N2C(C(=O)O)=C(COC(C)=O)CS[C@H]12)c1csc(N)n1` [CEFOTAXIME], for which the MIC against Citrobacter freundii was determined as 32 µg/mL (≈ 70.3 µM); in the assay with Escherichia coli [1] it was 0.063 µg/mL (≈ 0.138 µM); in the assay with Escherichia coli [2], 0.063 µg/mL (≈ 0.138 µM); against Enterococcus faecalis it was 0.25 µg/mL (≈ 0.549 µM); in the assay with Enterobacter cloacae [4], 0.125 µg/mL (≈ 0.274 µM); against Klebsiella pneumoniae [6], 0.031 µg/mL (≈ 0.0681 µM). Moreover, the MIC against Micrococcus luteus was 0.031 µg/mL (≈ 0.0681 µM); against Pseudomonas aeruginosa [8], 128 µg/mL (≈ 281 µM); against Pseudomonas aeruginosa [9], 16 µg/mL (≈ 35.1 µM); in the assay on Serratia marcescens [10], 32 µg/mL (≈ 70.3 µM); with Staphylococcus aureus [13], above 128 µg/mL; in the assay with Staphylococcus aureus [14], above 128 µg/mL. For the same compound, the MIC was 2 µg/mL (≈ 4.39 µM) in the assay with Staphylococcus aureus [15], below 0.016 µg/mL with Escherichia coli [16] and 0.031 µg/mL (≈ 0.0681 µM) in the assay on Escherichia coli [17]. For the same compound, the LD50 is on record as 50 in the assay with Enterobacter cloacae [3]; 45 with Klebsiella pneumoniae [5]; 6 in the assay on Staphylococcus aureus [11]; 69 with Streptococcus pneumoniae; below 25 in the assay with Serratia marcescens [12]. The same compound returned a Binding affinity in assay [7] of 0.1.
Take `CO/N=C(\C(=O)N[C@@H]1C(=O)N2C(C(=O)O)=C(CN3CCN(c4cc5c(cc4F)c(=O)c(C(=O)O)cn5C4CC4)CC3)CS[C@H]12)c1csc(N)n1`: the MIC in the assay with Citrobacter freundii turned out to be 0.125 µg/mL (≈ 0.172 µM); against Escherichia coli [1], 0.125 µg/mL (≈ 0.172 µM); in the assay with Escherichia coli [2] it was 0.25 µg/mL (≈ 0.344 µM); in the assay with Enterococcus faecalis, 4 µg/mL (≈ 5.5 µM); with Enterobacter cloacae [4], 0.5 µg/mL (≈ 0.688 µM); in the assay with Klebsiella pneumoniae [6], 1 µg/mL (≈ 1.38 µM). In addition, the MIC with Micrococcus luteus worked out at 0.125 µg/mL (≈ 0.172 µM); in the assay with Pseudomonas aeruginosa [8], 2 µg/mL (≈ 2.75 µM); with Pseudomonas aeruginosa [9], 8 µg/mL (≈ 11 µM); against Serratia marcescens [10] it was 1 µg/mL (≈ 1.38 µM); against Staphylococcus aureus [13], 8 µg/mL (≈ 11 µM); against Staphylococcus aureus [14] it was 4 µg/mL (≈ 5.5 µM). Further, the MIC turned out to be 4 µg/mL (≈ 5.5 µM) in the assay on Staphylococcus aureus [15], 0.063 µg/mL (≈ 0.0867 µM) against Escherichia coli [16] and 1 µg/mL (≈ 1.38 µM) in the assay on Escherichia coli [17]. The LD50 with Enterobacter cloacae [3] is reported as 7055; with Klebsiella pneumoniae [5], above 10000; in the assay on Staphylococcus aureus [11], above 8; in the assay with Streptococcus pneumoniae it was above 10000; with Serratia marcescens [12], 27. Moreover, the Binding affinity in assay [7] was above 100.
